Measurements pooled from the literature.
Protocols differ between the studies behind these lines.
Target: Maternal embryonic leucine zipper kinase (MELK, Homo sapiens, UniProt Q14680)

C1=C/COCc2cc(ccc2OCCN2CCCC2)Nc2nccc(n2)-c2cccc(c2)COC/1  remaining binding (binding; 0.1 µM): 84%
CC#CC(=O)N1CCC[C@H]1c1nc(-c2ccc(C(=O)Nc3ccccn3)cc2)c2c(N)nccn12  inhibition (enzyme activity; inhibitor; 1 µM): 41%
C#Cc1cc(-c2cc(Nc3nc(N[C@@H](C)c4ccc(F)cn4)ncc3Cl)n[nH]2)ccc1C=O  inhibition (enzyme activity; inhibitor; 0.2 µM): 34.3%
CO[C@@H]1[C@H](N(C)C(=O)c2ccccc2)C[C@H]2O[C@]1(C)n1c3ccccc3c3c4c(c5c6ccccc6n2c5c31)C(=O)NC4  inhibition (enzyme activity; inhibitor; 1 µM): 60%
C[C@H]1CC[C@H](n2c3cnccc3c3cnc(Nc4ccc5c(n4)CCN(C(=O)CO)C5)nc32)CC1  remaining signal (cell-free assay; 1 µM): 24%
CCCCC(=O)Nc1ccc(-c2ccc3ncn(CCC)c(=O)c3c2)cn1  remaining binding (binding; competition with immobilised ligand; 0.5 µM): 86%
COc1ccc2oc(-c3ccc4nc(N)oc4c3)c/c(=N\c3ccccc3NC(=O)CCN)c2c1  remaining binding (binding; 1 µM): 99%
CN1CCN(C(=O)c2ccc(NC(=O)Nc3ccc(N(C)c4ccnc(Nc5ccc(CS(C)(=O)=O)cc5)n4)cc3)cc2)CC1  remaining binding (binding; 1 µM): 81%
